According to article PMC13022283 (Scientific Reports, 2026):
“Also recorded” adds a separate entry of the source.

Key:
MTT assay = format: cell-based, human; details: human, MCF-7 breast cancer cells, MCF-7, 100 μM; for cytotoxicity at 24 h, 100 µM: % Cytotoxicity ± SD; for viability at 24 h, 100 µM: % Viability
h-NPP1 = target: T1, h-NPP1 (Homo sapiens, UniProt P22413); experiment: h-NPP1 activity assay; format: biochemical; details: for inhibition at 100 µM: read-out: % Inhibition h-NPP1
T1 sequence (P22413 1-925): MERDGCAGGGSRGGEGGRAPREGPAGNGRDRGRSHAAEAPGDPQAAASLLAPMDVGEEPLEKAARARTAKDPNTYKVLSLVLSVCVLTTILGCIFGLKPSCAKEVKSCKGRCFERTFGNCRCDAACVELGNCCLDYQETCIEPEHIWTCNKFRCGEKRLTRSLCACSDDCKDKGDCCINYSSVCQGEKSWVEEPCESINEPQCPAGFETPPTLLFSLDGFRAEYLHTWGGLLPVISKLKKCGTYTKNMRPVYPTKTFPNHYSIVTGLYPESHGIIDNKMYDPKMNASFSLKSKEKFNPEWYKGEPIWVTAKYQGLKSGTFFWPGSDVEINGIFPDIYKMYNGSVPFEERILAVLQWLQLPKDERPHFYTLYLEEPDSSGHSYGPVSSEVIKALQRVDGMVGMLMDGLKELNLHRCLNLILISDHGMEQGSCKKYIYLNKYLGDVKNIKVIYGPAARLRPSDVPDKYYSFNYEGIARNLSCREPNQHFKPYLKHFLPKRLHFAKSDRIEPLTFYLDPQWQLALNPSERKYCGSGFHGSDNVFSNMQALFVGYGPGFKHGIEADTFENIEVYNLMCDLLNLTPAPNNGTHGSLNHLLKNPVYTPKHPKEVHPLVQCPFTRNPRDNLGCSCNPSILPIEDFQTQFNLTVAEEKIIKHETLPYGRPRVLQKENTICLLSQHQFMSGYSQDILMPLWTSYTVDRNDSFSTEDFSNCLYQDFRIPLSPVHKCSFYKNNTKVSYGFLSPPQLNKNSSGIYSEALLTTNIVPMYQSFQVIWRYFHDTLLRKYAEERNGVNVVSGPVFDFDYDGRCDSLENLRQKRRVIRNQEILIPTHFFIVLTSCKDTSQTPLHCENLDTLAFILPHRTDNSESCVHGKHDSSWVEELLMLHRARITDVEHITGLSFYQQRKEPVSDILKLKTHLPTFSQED

h-NTPDase1 = target: T2, h-NTPDase1 (Homo sapiens, UniProt P49961); experiment: h-NTPDase activity assay; format: biochemical; details: for inhibition at 100 µM: read-out: % Inhibition h-NTPDase1
T2 sequence (P49961 1-510): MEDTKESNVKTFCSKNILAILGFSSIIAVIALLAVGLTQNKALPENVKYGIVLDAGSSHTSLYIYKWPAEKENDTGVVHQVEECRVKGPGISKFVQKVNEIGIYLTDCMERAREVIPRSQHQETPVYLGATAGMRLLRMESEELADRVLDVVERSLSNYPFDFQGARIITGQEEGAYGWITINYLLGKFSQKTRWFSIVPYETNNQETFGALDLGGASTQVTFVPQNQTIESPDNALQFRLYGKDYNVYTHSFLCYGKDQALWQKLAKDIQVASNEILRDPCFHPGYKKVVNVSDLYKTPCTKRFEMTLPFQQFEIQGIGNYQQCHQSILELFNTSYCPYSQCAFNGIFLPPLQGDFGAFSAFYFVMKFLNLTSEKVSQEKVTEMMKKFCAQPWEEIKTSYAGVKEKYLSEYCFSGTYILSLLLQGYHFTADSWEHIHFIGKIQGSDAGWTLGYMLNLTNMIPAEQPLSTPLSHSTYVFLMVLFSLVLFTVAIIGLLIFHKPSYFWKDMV

h-NTPDases = experiment: h-NTPDase activity assay, all four isoenzymes; format: biochemical, human
In short: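 Human NTPDase1, -2, -3 or -8 came from COS-7 cells transfected with plasmids via Lipofectamine, harvested at 44–48 h, sonicated and cleared of nuclei, with protein measured by Bradford. Enzyme per well was 12, 37, 43 or 63 ng respectively. Compound (0.1 mM final) was pre-incubated 10 min at 37 °C in 50 mM Tris–HCl, 5 mM CaCl2, pH 7.4. The reaction was started with ATP (100 µM), run 15 min, and stopped with malachite green; Pi was read at 630 nm.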

[1] = tested on: MCF-7 breast cancer cells; experiment: MTT assay; format: cell-based, human; details: MCF-7, 100 μM, 24 h, 100 µM
[2] = tested on: A549 human lung carcinoma cells; experiment: Fluorescence microscopy of treated cells; format: cell-based; details: A549, 10 μM, 24 h incubation

Compound	inhibition at 100 µM (h-NPP1) [%]	IC50 (h-NTPDase1) [nM]	inhibition at 100 µM (h-NTPDase1) [%]	activity against all four h-NTPDase isoenzymes (h-NTPDases)	IC50 (h-NPP1) [nM]	cytotoxicity at 24 h, 100 µM (MTT assay) [%]	viability at 24 h, 100 µM (MTT assay) [%]	% Viability [1] [%]	cytotoxicity seen in bright-field images [2]
O=C(Nc1ccccn1)c1ccc2ncccc2c1 [Compound 4g, N-(pyridin-2-yl)quinoline-6-carboxamide]	43.7	610 ± 90	58.5			47.4 ± 1.8	52.6		
O=C(Nc1ccc(F)cc1F)c1ccc2ncccc2c1 [Compound 4e, N-(2,4 difluorophenyl)quinoline-6-carboxamide]	34.6		32.6	poor activity; also recorded: inactive		14.6 ± 2.48	85.4		
O=C(Nc1ccccc1I)c1ccc2ncccc2c1 [Compound 4h, N-(2-iodophenyl)quinoline-6-carboxamide]	33.9		18.4			49.7 ± 2.17	50.3		
O=C(Nc1c(F)cccc1F)c1ccc2ncccc2c1 [Compound 4d, N-(2,6 difluorophenyl)quinoline-6-carboxamide]	54.5		76.1		730 ± 90	48 ± 12.7	52		no signs of cytotoxicity

More lines, main results first:

inhibition at 100 µM (h-NPP1) [%]	IC50 (h-NTPDase1) [nM]	inhibition at 100 µM (h-NTPDase1) [%]	activity against all four h-NTPDase isoenzymes (h-NTPDases)	IC50 (h-NPP1) [nM]	Compound	cytotoxicity at 24 h, 100 µM (MTT assay) [%]	viability at 24 h, 100 µM (MTT assay) [%]	% Viability [1] [%]	cytotoxicity seen in bright-field images [2]
45.2	6130 ± 640	57.7			Cc1ccc(CNC(=O)c2ccc3ncccc3c2)cc1 [Compound 4c, N-(4-methylbenzyl)quinoline-6-carboxamide]	42.2 ± 0.81	57.8		
29.4		32.4	poor activity		Cc1ccc(F)cc1NC(=O)c1ccc2ncccc2c1 [Compound 4l, N-(5-fluoro 2-methylphenyl)quinoline-6-carboxamide]	39.5 ± 15.5	60.5		
67.7		33.8	poor activity	110 ± 20	O=C(Nc1ccc(I)cc1)c1ccc2ncccc2c1 [Compound 4k, N-(4-Iodophenyl)quinoline-6-carboxamide]	56.9 ± 16.9	43 to 45	43.1	
44.8	3460 ± 490	68.9			O=C(NCc1ccc(F)cc1)c1ccc2ncccc2c1 [Compound 4b, N-(4-fluorobenzyl)quinoline-6-carboxamide]	25.1 ± 6.08	74.9		
